Data set [1] is described as follows: Effect on Trypanosoma cruzi epimastigotes Y (ATCC 50832) expressing GFP proliferation assessed as increase in cell proliferation at 0.3 uM incubated for 72 hrs by XTT assay relative to control. In kind it is functional. In a few lines:
(§1)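 Y-strain epimastigotes kept in LIT medium with 10% heat-inactivated FBS at 28 °C; log-phase cells used. 1.5 × 10^5 parasites per well. Exposure at 10 μM (screen) or six concentrations from 10–0.3 μM for 72 h at 28 °C, with benznidazole control. XTT/PMS added for 2.5 h at 28 °C, then MeOH fixation and A490. Viability given as % of vehicle, or IC50. Triplicate, at least two independent experiments.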

For data set [2], the system named is Trypanosoma cruzi. The data set is described as follows: Antitrypanosomal activity against Trypanosoma cruzi epimastigotes Y (ATCC 50832) expressing GFP at 10 uM incubated for 72 hrs by XTT assay. Type of data set: functional, organism-based. In a few lines: as §1
Background: Formazan colour is commonly taken as a measure of viable cells.

Data set [3] can be described thus: Cytotoxicity against mouse RAW264.7 cells assessed as reduction in cell viability. In kind it is toxicity, cell-based.
Data set [4] relates to Trypanosoma cruzi. Description: Antitrypanosomal activity against Trypanosoma cruzi epimastigotes Y (ATCC 50832) expressing GFP incubated for 72 hrs by XTT assay. In kind it is functional, organism-based. The method in brief: as §1
Data set [5] is described as follows: Selectivity index, ratio of IC50 for mouse RAW264.7 cells to IC50 for antitrypanosomal activity against Trypanosoma cruzi epimastigotes Y (ATCC 50832) expressing GFP. The conditions noted are these: read-out: Ratio IC50. In kind it is toxicity.
The nature of data set [6]: Selectivity index, ratio of IC50 for mouse RAW264.7 cells to IC50 for antitrypanosomal activity against Trypanosoma cruzi […] Y (ATCC 50832) expressing GFP infected in mouse RAW264.7 cells assessed as inhibition of parasite replication. The note with it: read-out: Ratio IC50. In kind it is toxicity, cell-based.
Data set [7] relates to Trypanosoma cruzi. The data set is described as follows: Antitrypanosomal activity against Trypanosoma cruzi trypomastigotes Y (ATCC 50832) expressing GFP infected in CCL39 cells assessed as reduction in parasite replication measured after 1 hr by microscopy. In kind it is functional, organism-based. The method in brief:
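CCL39 fibroblasts seeded at 20,000 cells/mL and left to adhere 24 h. Infected with trypomastigotes at multiplicity 10. Next day free parasites washed off and compound added in RPMI with 2% hiFBS. On day 4 after infection, cells fixed in 4% paraformaldehyde for 1 h and imaged by brightfield and GFP fluorescence microscopy.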

Data set [8] concerns Trypanosoma cruzi. Description: Antitrypanosomal activity against Trypanosoma cruzi […] Y (ATCC 50832) expressing GFP infected in mouse RAW264.7 cells assessed as inhibition of parasite replication measured after 6 days by FACS analysis. In kind it is functional, organism-based. The note with it: time 6.0 day. The method in brief: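 RAW264.7 cells seeded at 40,000 or 10,000 cells/mL and left to adhere 24 h. Infected with swim-out trypomastigotes at multiplicity 10. Next day free parasites washed off and compound added in RPMI with 2% FBS. After 6 days, released GFP parasites fixed in 4% paraformaldehyde 1 h and counted by FACS. Run in triplicate with DMSO and benznidazole controls.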
A general note: A flow cytometer gives signals particle by particle.

Each structure is given as a SMILES string. Active and inactive are the calls of the source. The rule behind the calls is not given here.

Consider four compounds from ChEMBL document CHEMBL5584363, “Euphane and Tirucallane Triterpenes with Trypanocidal Activity from Euphorbia desmondii” (J Nat Prod, 2024).

Turning to `CC(C)=CCC[C@@H](C)[C@@H]1CC[C@]2(C)C3=C(C(=O)C[C@@]12C)[C@@]1(C)CC[C@H](O)C(C)(C)[C@@H]1C[C@H]3O`, the Activity in data set [1] is reported as 15%. Also, the outcome with Trypanosoma cruzi [2] was Active.
As a reminder, the IC50 is the concentration that inhibits the measured activity by half. For the compound `CC(=O)CCC[C@H](C)[C@@H]1CC[C@]2(C)C3=C(C(=O)C[C@@]12C)[C@@]1(C)CC[C@H](O)C(C)(C)[C@@H]1CC3=O`, the Activity in data set [1] was 15%. Also, the IC50 in data set [3] was 24.4 µM; in the data set with Trypanosoma cruzi [4], 3.7 µM. Further, in the data set on Trypanosoma cruzi [2], the result was Active. Moreover, in data set [5], the selectivity ratio is 6.6.
Consider `C[C@@H](C/C=C/C(C)(C)OO)[C@@H]1CC[C@]2(C)C3=C(C(OO)C[C@@]12C)[C@@]1(C)CC[C@H](O)C(C)(C)[C@@H]1CC3=O` (some centres not stated), for which, in data set [1], the Activity amounted to 15%. Besides, the result in the data set on Trypanosoma cruzi [2] was Active.
`C[C@H](C/C=C/C(C)(C)OO)[C@@H]1CC[C@]2(C)C3=C(CC[C@@]12C)[C@@]1(C)CC[C@H](O)C(C)(C)[C@@H]1CC3=O`: the selectivity ratio in data set [6] is over 10. In the data set with Trypanosoma cruzi [7], the outcome was Active. In addition, the inhibition entry with Trypanosoma cruzi [8] is “Dose-Dependent Effect”.
